Screening results deposited in PubChem by several laboratories.
thrombin 1536: thrombin (human) inhibition | alpha-thrombin, Boc-VPR-AMC fluorogenic substrate cleavage | AID 1046 | inhibition, % at 5 µM | P00734 | actives 0.26% (n = 220,000);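 active = inhibition at or above 40%; inactive = inhibition below 40%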
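System: human alpha-thrombin protein; Compound dosing: one concentration per compound, 5 µM, with 0.2% DMSO; Timing: reaction at room temperature; Technique: AMC fluorescence, 355/460 nm; Controls: enzyme without compound as high, wells lacking enzyme as low.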
KLK5 inh: inhibitors of human kallikrein 5 | Q9Y337 | recombinant hK5, fluorogenic AMC substrate cleavage | inhibition, % at 5 µM | actives 0.59% (n = 210,000);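 active = inhibition of 40% or more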
Target sequence (Q9Y337 67-293 limits assumed): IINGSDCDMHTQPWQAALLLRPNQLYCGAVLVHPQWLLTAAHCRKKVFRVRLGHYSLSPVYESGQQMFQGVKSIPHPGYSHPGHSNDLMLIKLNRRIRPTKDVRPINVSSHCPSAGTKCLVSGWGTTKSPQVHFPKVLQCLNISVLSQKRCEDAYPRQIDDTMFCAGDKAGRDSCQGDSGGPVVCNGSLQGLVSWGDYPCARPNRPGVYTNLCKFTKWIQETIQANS
FXIa inh 1536: blocks human coagulation factor XIa protease activity; purified FXIa, Boc-Glu-Ala-Arg-AMC fluorogenic substrate; AID 798; inhibition, % at 5 µM; P03951; actives 0.14% (n = 220,000);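 active = inhibition of at least 40%; inactive = inhibition below 40%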;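 also: fluorescence of freed AMC excited at 355 nm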
Wee1 degr inh: inhibitors of human Wee1 degradation. HeLa Luc-Wee1K328M stability, luciferase luminescence; 100% = proteasome inhibitor MG132 effect. reporter increase, % at 5 µM. actives 1.2% (n = 220,000). AID 1321;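 active = activation above the mean of all tested compounds plus 3 SD, set per screening run, cut at about 8.8% in these data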;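 also: cells exposed to compound for 20 h before luminescence read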
FXIIa inh 1536: blocks human coagulation factor XIIa protease activity. P00748. purified FXIIa, Boc-QGR-AMC fluorogenic substrate, 2 h. inhibition, % at 5 µM. actives 0.3% (n = 220,000). AID 800; in the data active = inhibition above about 40%
Platelet DG rel: platelet dense granule release activity. human platelet-rich plasma, SFLLRN dense granule ATP release, luminescence. inhibition, %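 (compounds screened at 7.5 µM in platelet-rich plasma)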. actives 0.22% (n = 300,000);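 active = mean replicate score, as percent of positive control, at or above 50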
Wee1 stab conf: confirmation of human Wee1 degradation inhibitors | shares compounds with Wee1 degr inh | HeLa Luc-Wee1K328M degradation, luminescence; vehicle 0%, proteasome-blocked wells 100% | activation, % at 5 µM | actives 4% (n = 1,100) | AID 1410; in the data active = activation above about 8.9%
A number is an active result; . = inactive; / = not tested or not shown. Hits are enriched below; roughly 1.8% of the tested compounds scored in any of these assays.

SMILES | thrombin 1536 | KLK5 inh | FXIa inh 1536 | Wee1 degr inh | FXIIa inh 1536 | Platelet DG rel | Wee1 stab conf
Clc1ccc(/C=C\c2nccc3c2[nH]c2ccccc23)cc1 | . | . | . | 12 | . | . | .
O=[N+]([O-])c1ccc(C(=S)N2CCN(c3ccc(F)cc3)CC2)cc1 | . | . | . | . | . | . | /
O=C(NCCc1ccccc1)c1c(F)c(F)c(F)c(F)c1F | . | . | . | 24 | . | . | .
CCOc1ccc(N2C(=O)S/C(=C\c3cc(OC)c(OC)c(OC)c3)C2=O)cc1 | . | . | . | . | . | . | /
COc1cc(C(=O)Nc2nc3ccccc3[nH]2)ccc1OC(F)F | . | . | . | 12 | . | . | .
Cc1ccnc(NC(=O)c2cc3ccccc3oc2=O)c1 | . | . | . | 13 | . | . | .
O=C1CN(C(=O)COc2ccccc2)c2ccccc2N1 | / | / | / | / | / | . | /
Cc1ccc2nc(-c3ccc(NC(=O)COC(=O)c4cncc(Br)c4)cc3)sc2c1 | . | . | . | 15.3 | . | . | .
Cc1ccc2nc(NCc3ccccc3)[nH]c2c1 | . | . | . | 17 | . | . | 29
O=C(COc1coc(CN2CCc3ccccc32)cc1=O)Nc1ccccc1 | / | / | / | / | / | . | /
COc1cc(C)ccc1OCCCCOc1ccccc1C(C)=O | . | . | . | 16 | . | . | .
CCn1c(Cc2ccccc2)n[nH]c1=S | . | . | . | . | . | . | /
Cc1ccc(O)c(C(CC(=O)NCc2ccco2)c2ccccc2)c1 (stereo not drawn) | . | . | . | 11.3 | . | . | .
COc1ccc(CCC(=O)Nc2sccc2C#N)cc1 | . | . | . | 12 | . | . | .
CC1CN(CC(=O)Nc2ccc([N+](=O)[O-])cc2Br)CC(C)O1 (stereo not drawn) | . | . | . | . | . | . | /
CC(C)c1nnc(NC(=O)COc2ccccc2[N+](=O)[O-])s1 | . | . | . | 23 | . | . | .
N#Cc1c(N)nc2c3c(sc(=N)c2c1N)NC(=O)CC3c1ccccc1 (stereo not drawn) | . | . | . | . | . | . | /
O=C(CCS(=O)(=O)c1ccccc1)Nc1ccc(N2CCOCC2)cc1 | . | . | . | 11.4 | . | . | .
COc1ccc(CCN2C(=O)N(c3ccc(OC)cc3)C(=O)C2CC(=O)Nc2ccccc2)cc1 (stereo not drawn) | . | . | . | 21 | . | . | .
COc1ccc(-c2csc(-c3ccccc3)n2)c(OC)c1 | . | . | . | . | . | . | /
COC(=O)c1ccccc1NC(=O)NCc1c(C)nn(C)c1C | . | . | . | . | . | / | /
O=C(CN(Cc1ccccc1)S(=O)(=O)c1ccc(F)cc1)NCCC1=CCCCC1 | . | . | . | . | . | . | /
Cc1ccc(C)c(C(=O)NC(C)CCc2ccccc2)c1 (stereo not drawn) | . | . | . | 16.0 | . | . | .
O=C(N/N=C1\CC(c2ccccc2)Oc2ccccc21)c1cccnc1 (stereo not drawn) | . | . | . | 12 | . | . | .
COc1cc2nc(Nc3ccc(C)c(Cl)c3)nc(N)c2cc1OC | / | / | / | / | / | . | /
SMILES | thrombin 1536 | KLK5 inh | FXIa inh 1536 | Wee1 degr inh | FXIIa inh 1536 | Platelet DG rel | Wee1 stab conf
Cc1cccc(OCC(=O)O/N=C(\N)c2ccccn2)c1C | . | . | . | 11.2 | . | / | .
CN1CCN(C(=O)CN(c2ccccc2)S(=O)(=O)N(C)C)CC1 | . | / | . | 10.9 | . | . | .
CCN1C(=O)C2(C(C(=O)c3cc4ccccc4o3)=C(O)C(=O)N2CCCN(C)C)c2ccccc21 (stereo not drawn) | . | . | . | . | . | . | /
Cc1cc(C)c2c(N=NN(C)C)[nH]nc2n1 | . | . | . | 12.8 | . | . | .
CC(=O)NC(CC(=O)NC1CCCCCC1)c1ccccc1 (stereo not drawn) | . | . | . | . | . | . | /
S=c1[nH]nc(-c2ccco2)n1/N=C/c1ccc(Cl)cc1 | . | . | . | 13.0 | . | . | .
COc1ccc(CONS(=O)(=O)c2ccc(NC(C)=O)cc2)cc1Cl | . | . | . | . | . | . | /
CCN1CCN(C(=O)CCc2nnc3ccc(N4CCC5(CC4)OCCO5)nn23)CC1 | / | / | / | / | / | . | /
CC(C)(C)c1ccc(C2(C)NC(=O)N(CC(=O)Nc3ccc4c(c3)OCO4)C2=O)cc1 (stereo not drawn) | . | . | . | 14.1 | . | . | .
